# Compound activity deposited in PubChem BioAssay by several laboratories.
# A selection: hits, their analogues and other compounds. The true share with any hit is near 3.4%.
# MEKK3 PB1 HTS: MEKK3-MEK5 PB1 interaction, increase or decrease; Q99759; 290,000 tested, 1.4% active; bead-based flow cytometry, Alexa488-MEK5 binding to MEKK3; actives lie on both sides; 0 = blocked by unlabeled MEK5, 100 = vehicle; binding response (% of control), % at 10 µM; AID 1529;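 active = binding response more than 3 SD above or below the average of its plate-row segment, actives on both sides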;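 note: Alexa488 bead fluorescence after subtracting the streptavidin-only scavenger bead signal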
# MEKK2wt PB1 HTS: raises or lowers MEK5 binding to wildtype human MEKK2 PB1 domain; bead flow cytometry, Alexa488-MEK5 binding to MEKK2 WT; actives lie on both sides; binding response (% of control), % at 10 µM; 290,000 tested, 1.1% active; AID 1531; in the data active = binding response below about 67% or above about 130%
# IMP-1 inh-1: inhibitors of Pseudomonas aeruginosa IMP-1 metallo-beta-lactamase; inhibition, % at 5.6 µM; 290,000 tested, 0.45% active; purified IMP-1, nitrocefin hydrolysis, epi-absorbance fluorescence;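 active = inhibition above the mean plus 3 SD of all compounds in the same screening run, cut at about 4.5% in these data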;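 note: 0% = IMP-1 with DMSO and 100% = DMSO wells lacking enzyme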
#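 assay system = purified recombinant IMP-1 metallo-beta-lactamase enzyme | schedule = 15 min preincubation plus 25 min reaction at 25 °C | signal = Epi-absorbance fluorescence, 480 nm excitation, 530 nm emission | read-out basis = percent inhibition from optical density relative to buffer-blank wells | controls = IMP-1 with DMSO as 0%, enzyme-free DMSO as 100%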
# VIM-2 inh: inhibitors of Pseudomonas aeruginosa VIM-2 metallo-beta-lactamase | purified VIM-2, nitrocefin hydrolysis, epi-absorbance fluorescence | inhibition, % at 5.6 µM | 290,000 tested, 0.89% active;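 active = inhibition above the mean of all tested compounds plus 3 SD, cutoff set per screening run, cut at about 7.5% in these data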;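 note: red hydrolysis product quenches plate fluorescence so inhibitors raise well fluorescence; 0% = enzyme with DMSO and 100% = DMSO without enzyme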
# MEKK2 mut-MEK5: signal of MEK5 binding to mutant human MEKK2 PB1 domain | bead flow cytometry, Alexa488-MEK5 binding to MEKK2 mutant | percent response, % at 10 µM | 290,000 tested, 0.35% active | AID 1530; in the data active = percent response above about 24%, passing the limit was not always enough
# IMP-1 inh-2: IMP-1 inhibition, counter-screen for VIM-2 inhibitors | shares compounds with VIM-2 inh | purified IMP-1, nitrocefin hydrolysis, epi-absorbance fluorescence | AID 1856 | 1,300 tested, under 10 active | inhibition, % at 5.6 µM; call rule not given here;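 note: 0% = enzyme with vehicle and 100% = vehicle without enzyme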
# VIM-2 FRET inh: counter-screen for VIM-2 inhibitors: epi-absorbance artifacts via FRET | shares compounds with VIM-2 inh | purified VIM-2, CCF2 FRET substrate hydrolysis | inhibition, % at 5.6 µM | 1,300 tested, 23% active | AID 1857;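 active = inhibition above the mean of all tested compounds plus 3 SD, cut at about 19% in these data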;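 note: 0% = VIM-2 plus DMSO and 100% = no enzyme wells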
# TEM-1 inh: TEM-1 inhibition, counter-screen for VIM-2 inhibitors | shares compounds with VIM-2 inh | Purified TEM-1, nitrocefin hydrolysis, epi-absorbance fluorescence | inhibition, % at 5.6 µM | 1,300 tested, 3% active;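 active = inhibition above that campaign's mean inhibition plus 3 SD, cut at about 0.46% in these data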;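 note: 0% = TEM-1 with DMSO and 100% = TEM-1 with 100 µM potassium clavulanate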
# Target sequence (P62593 whole entry, looked up): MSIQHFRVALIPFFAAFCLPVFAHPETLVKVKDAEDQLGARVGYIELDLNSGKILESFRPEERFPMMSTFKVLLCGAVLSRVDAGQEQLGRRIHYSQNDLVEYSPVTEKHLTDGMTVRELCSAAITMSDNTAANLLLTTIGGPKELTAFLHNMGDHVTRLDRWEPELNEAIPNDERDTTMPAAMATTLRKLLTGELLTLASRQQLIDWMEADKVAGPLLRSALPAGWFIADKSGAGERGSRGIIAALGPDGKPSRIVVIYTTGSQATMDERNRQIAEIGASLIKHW
# VIM-2 confirm 2: confirmation of P. aeruginosa VIM-2 metallo-beta-lactamase inhibitors; shares compounds with VIM-2 inh; purified VIM-2, nitrocefin hydrolysis, epi-absorbance; inhibition, % at 5.6 µM; 1,300 tested, 96% active; AID 2187;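 active = inhibition of the VIM-2 beta-lactamase enzyme above about 11% from the earlier first-round screen, limit read from the data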;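 note: 0% = VIM-2 with DMSO and 100% = buffer wells without enzyme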
# * marks the source's active call; other numbers are inactive results; ? = inconclusive; nt = no result given.
SMILES,MEKK3 PB1 HTS,MEKK2wt PB1 HTS,IMP-1 inh-1,VIM-2 inh,MEKK2 mut-MEK5,IMP-1 inh-2,VIM-2 FRET inh,TEM-1 inh,VIM-2 confirm 2
Cc1c(CCO)c(=O)n2c([nH]c3ccccc32)c1C#N,107,109,-2,21*,7,-2,-4,-5,30*
c1ccc2c(c1)oc1c(NCCCn3ccnc3)ncnc12,88,89,-1,56*,-7,-4,-7,-7,60*
CCOC(=O)C(C)Sc1nc2c(c(=O)[nH]c(=O)n2C)n1CCc1ccccc1 (stereo not drawn),103,102,0,1,4,nt,nt,nt,nt
C=CCSc1nnc2nc3c(nn12)c1cc(C)ccc1n3CC=C,102,102,-3,15*,2,-2,3,-5,19*
Clc1ccc(CSc2ncn[nH]2)cc1,nt,nt,-2,-2,nt,nt,nt,nt,nt
Cn1c(=O)c2c(nc(N3CCCCC3)n2CCNC2=NCCC2)n(C)c1=O,101,101,0,20*,-2,-3,2,-6,36*
CCOc1ccc(C(=O)Nc2ccc(N3CCN(C(C)=O)CC3)cc2)cc1[N+](=O)[O-],91,97,-2,-1,-2,nt,nt,nt,nt
CN1CCN(Cc2cc(=O)oc3cc4c(cc23)CCC4)CC1,99,101,-3,18*,2,-4,1,-6,30*
CCN(CC)C(=O)CN1C(=O)C2(NC(=O)c3ccccc3N2)c2ccccc21 (stereo not drawn),101,103,0,0,4,nt,nt,nt,nt
Nc1nc(=S)c2ncn(C3OC(CO)C(O)C3O)c2[nH]1 (stereo not drawn),92,93,0,22*,-7,-1,31*,-6,26*
O=[N+]([O-])c1ccccc1/C=C/C=N/n1c(-c2ccccc2F)n[nH]c1=S,104,104,-2,13*,-1,-1,34*,-4,21*
Cc1nn2c(-c3ccco3)nnc2c2ccccc12,99,96,0,13*,-3,-2,-2,-4,27*
CC1(C)Cc2c(c(-c3ccco3)nc3sc4c(NCCN5CCOCC5)ncnc4c23)CO1,104,102,1,-3,0,nt,nt,nt,nt
C=CCN(CC=C)C(=O)CCc1nnc(CCc2c[nH]c3ccccc23)o1,101,99,-1,2,0,nt,nt,nt,nt
O=c1c2[nH]c3ccc(Br)cc3c2ncn1CCCn1ccnc1,103,115,5.9*,5,12,nt,nt,nt,nt
CN1CCN(c2ccc(NC(=O)COc3ccccc3[N+](=O)[O-])cc2)CC1,92,99,-1,45*,-6,-3,-1,-7,66*
O=C1NN(c2cccc(Br)c2)C(=O)/C1=C\c1ccccc1,107,107,-2,-4,7,nt,nt,nt,nt
CCN(CC)CCC(=O)Nc1cccc2c1C(=O)c1ccccc1C2=O,103,99,-1,33*,0,-2,-1,-9,45*
O=C(COc1ccccc1[N+](=O)[O-])N/N=C/c1ccncc1,94,88,-1,2,-12,nt,nt,nt,nt
COc1ccc(-c2n[nH]c(=S)n2-c2ccc3c(c2)OCCO3)cc1,126,109,-5,13*,1,-3,34*,-8,19*
Cn1cc(Cl)c(-c2n[nH]c(=S)n2C2CCCCC2)n1,90,84,0,42*,-14,-3,60*,-8,43*
C/C(Cl)=C\Cn1c(NCCCn2ccnc2)nc2c1c(=O)n(C)c(=O)n2C,105,103,-5,31*,5,-4,-3,-7,49*
COc1ccc(-c2cc(C3CCN(Cc4ccc([N+](=O)[O-])cc4)CC3)[nH]n2)cc1,97,110,-2,0,-1,nt,nt,nt,nt
CCn1c(-c2ccc(C)cc2)n[nH]c1=S,109,112,-3,-2,5,nt,nt,nt,nt
C(=N\Nc1nc(-c2ccccn2)nc2ccccc12)/c1ccccc1,98,102,-3,-3,5,nt,nt,nt,nt
SMILES,MEKK3 PB1 HTS,MEKK2wt PB1 HTS,IMP-1 inh-1,VIM-2 inh,MEKK2 mut-MEK5,IMP-1 inh-2,VIM-2 FRET inh,TEM-1 inh,VIM-2 confirm 2
COCCCNC(=O)c1cc2c(=O)n3cccc(C)c3nc2s1,97,106,-4,18*,5,-2,-5,-2,23*
S=c1[nH]nc(-c2ccc3ccccc3n2)n1-c1ccc2c(c1)OCCO2,101,98,-2,20*,0,-3,38*,-7,22*
CC(C)c1csc(CN2CCC(CCC(=O)NCC3CCCO3)CC2)n1 (stereo not drawn),102,104,-2,1,5,nt,nt,nt,nt
COC(=O)N/N=C(C)/C=C/c1ccccc1,103,105,0,1,0,nt,nt,nt,nt
Cc1cc(Nc2ccc(F)cc2F)n2nc(C)nc2n1,98,97,-4,1,-1,nt,nt,nt,nt
Fc1cccc2sc(Nc3nc4c(F)cccc4s3)nc12,102,103,0,0,-2,nt,nt,nt,nt
CCOc1ccc(C(=O)Nc2ccc(N3CCN(C)CC3)cc2)cc1[N+](=O)[O-],101,107,-3,30*,3,-2,-3,-7,58*
COc1ccc(-c2cc3ccccc3n2CC(O)CN2CCCCC2)cc1 (stereo not drawn),110,123,-2,-2,15,nt,nt,nt,nt
Cn1ccnc1SCC(=O)Nc1ccc2nc(SCC(=O)NC3CC3)sc2c1,107,104,-2,13*,2,-3,36*,-6,25*
COc1ccc2c(c1)c(=O)c(C(=O)O)c(-c1ccc3c(c1)OCO3)n2C,92,96,-1,40*,-2,-3,73*,-6,59*
CC(Oc1ccc2c(c1)c1ccnc3c4ccccc4c(=O)n2c13)C(=O)NCCN1CCOCC1 (stereo not drawn),103,109,-2,27*,4,-2,-8,-8,36*
CCOC(=O)C1(Cc2ccc(OC)cc2)CCN(C(=O)CN2CCN(CC)CC2)CC1,104,109,-3,-2,6,nt,nt,nt,nt
CC1=C(C(=O)O)N2C(=O)C(NC(=O)c3nn(C)cc3[N+](=O)[O-])C2SC1 (stereo not drawn),?,?,0,15*,139*,-3,33*,-5,21*
CC(C)C(=O)NC(=O)COC(=O)/C=C/c1cccs1,101,105,-2,-2,3,nt,nt,nt,nt
